Type in all cases: functional, Heart
Conditions in all cases: route intraperitoneal

Assay [1] relates to Rattus norvegicus. The assay can be described thus: Cardioprotective effect in Langendorff perfused Wistar rat hearts assessed as ratio for ischemic injured area to total area at 40 mg/kg, ip. A digest of the protocol: (§1)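 Rats pretreated intraperitoneally (test agents 40 mg/kg; reference agents 40 or 1 mg/kg); hearts isolated and Langendorff-perfused through an ischemia-reperfusion cycle. Rate-pressure product at 120 min reperfusion expressed as % of the last preischemic minute. After reperfusion, TTC staining of left ventricle (necrotic white/pale pink, healthy red); injured area given as % of total area. Mean ± SE, n = 4-6 experiments.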

For assay [2], the system named is Rattus norvegicus. The assay can be described thus: Cardioprotective effect in Langendorff perfused Wistar rat hearts assessed as ischemic damage measured by rate-pressure product-120 at 40 mg/kg, ip. A digest of the protocol: as §1
Assay [3] relates to Rattus norvegicus. The assay can be described thus: Cardioprotective effect in Langendorff perfused Wistar rat hearts assessed as ratio for ischemic injured area to total area at 1 mg/kg, ip. The method in brief:
as §1

Assay [4] has as its system Rattus norvegicus. The assay can be described thus: Cardioprotective effect in Langendorff perfused Wistar rat hearts assessed as ischemic damage measured by rate-pressure product-120 at 1 mg/kg, ip. The method in brief: as §1

Turning to `CC(=O)Nc1ccc(CN2C[C@@]3(CC(C)(C)Oc4ccccc43)OCC2=O)cc1`, the results for the Activity in assay [1] and in assay [2] were 16% and 64%, respectively.
In the case of `CC(=O)Nc1ccc(CN2C[C@]3(CC(C)(C)Oc4ccccc43)OCC2=O)cc1`, the Activity in assay [1] is reported as 35%; in assay [2], 27%.
Consider `CC(=O)Nc1ccc(CN2CC3(CC(C)(C)Oc4ccccc43)OCC2=O)cc1` (racemic), for which the Activity is recorded as 22% in assay [1] and 59% in assay [2].
With `CC1(C)Oc2ccc(C#N)cc2C(N2CCCC2=O)C1O` (stereo not given) [CROMAKALIM], the Activity is 23% in assay [3] and 86% in assay [4].
Turning to `CC1=Nc2ccc(Cl)cc2S(=O)(=O)N1` [DIAZOXIDE], the Activity is 25% in assay [1] and 45% in assay [2].

(Values after ChEMBL document CHEMBL1140947, “Enantioselectivity in cardioprotection induced by (S)- (-)-2,2-dimethyl-N-(4'-acetamido-benzyl)-4-spiromorpholone-chromane” (2009).)
